# SENP8 block-1: SENP8 (human) protease inhibition. recombinant SENP8, Nedd8 substrate fluorescence. inhibition, % at 20 µM. actives 0.64% (n = 360,000); in the data active = inhibition mostly above about 40%, no sharp cut-off; inactive = mostly below about 27%
# Target sequence (Q96LD8 whole entry, looked up): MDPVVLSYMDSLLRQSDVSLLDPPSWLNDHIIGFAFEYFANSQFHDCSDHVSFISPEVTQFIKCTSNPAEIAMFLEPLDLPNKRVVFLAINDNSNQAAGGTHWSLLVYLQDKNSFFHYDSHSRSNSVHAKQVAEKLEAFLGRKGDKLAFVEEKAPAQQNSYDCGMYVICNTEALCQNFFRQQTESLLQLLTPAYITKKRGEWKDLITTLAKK
# SENP6 block: blocks the human protease SENP6; Recombinant SENP6 catalytic domain, aminoluciferin luminescence; inhibition, % at 10 µM; Q9GZR1; actives 1.8% (n = 330,000);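 active = inhibition above about 50% at the single tested dose, limit read from the data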
# SENP8 block-2: SENP8 protease inhibition. purified SENP8, Z-RLRGG-aminoluciferin cleavage, luminescence. inhibition, % at 10 µM. actives 1.2% (n = 330,000). AID 2540; in the data active = inhibition above about 50%
# Apaf1 inhib: blocks human Apaf-1 apoptosome activity; O14727; reconstituted apoptosome caspase-3 activity, DEVD-Rh110 fluorescence; inhibition, % at 20 µM; actives 0.71% (n = 330,000); AID 489030; active = inhibition of at least 40% at 20 µM
#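 Assay system – apoptosome proteins · Medium – Hepes buffer, pH 7.5 · Also added – cytochrome c with DEVD-Rh110 · Timing – 30 min compound preincubation, 50 min activation, room temperature · Detection – Rh110 fluorescence, excitation 480 nm, emission 540 nm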
# UBC13 inh: human UBC13 polyubiquitination inhibition; P61088; UBC13 polyubiquitin chain formation, TR-FRET; inhibition, % at 20 µM; actives 0.47% (n = 330,000); AID 485273; in the data active = inhibition above about 45%, passing the limit was not always enough
# SENP7 inh: SENP7 protease inhibition. inhibition, % at 5 µM. recombinant SENP7, Z-RLRGG-aminoluciferin luminescence, 40 min. actives 1.5% (n = 330,000). Q9BQF6. AID 434973;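 active = inhibition above about 50% at the single test dose, limit read from the data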
# Target sequence (Q9BQF6 706-1050 limits assumed): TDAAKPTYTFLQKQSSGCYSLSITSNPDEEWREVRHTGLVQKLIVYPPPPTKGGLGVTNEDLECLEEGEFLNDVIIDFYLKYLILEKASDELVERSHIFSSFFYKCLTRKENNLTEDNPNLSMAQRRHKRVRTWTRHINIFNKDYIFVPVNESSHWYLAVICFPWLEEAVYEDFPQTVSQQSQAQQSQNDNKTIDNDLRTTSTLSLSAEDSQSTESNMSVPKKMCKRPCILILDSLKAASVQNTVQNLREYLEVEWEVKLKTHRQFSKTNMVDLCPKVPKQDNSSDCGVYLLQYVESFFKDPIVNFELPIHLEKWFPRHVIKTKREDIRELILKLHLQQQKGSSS
# SENP8 conf: human SENP8 inhibition, confirmed; actives 40% (n = 6,200); inhibition, % at 12.5 µM; shares compounds with SENP7 inh; AID 488912; Recombinant SENP8, Z-RLRGG-aminoluciferin luminescence, 60 min;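 active = mean inhibition across replicates above about 50%, limit read from the data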
# SENP6 conf: confirmation of human SENP6 protease inhibitors; AID 488915; inhibition, % at 12.5 µM; actives 58% (n = 6,200); shares compounds with SENP7 inh; recombinant SENP6, Z-RLRGG-aminoluciferin luminescence
# SENP7 confirm: human SENP7 inhibition, confirmed; shares compounds with SENP7 inh; recombinant SENP7, Z-RLRGG-aminoluciferin luminescence, 40 min; inhibition, % at 12.5 µM; actives 69% (n = 6,200)
# Casp3 select: inhibits human caspase-3 in SENP selectivity test; shares compounds with SENP7 inh; purified caspase-3, Z-DEVD-aminoluciferin luminescence, 60 min; inhibition, % at 12.5 µM; actives 60% (n = 6,200);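 active = mean inhibition above about 50%, limit read from the data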
# Luc interf: luminescence interference (SENP counter-screen). AID 488919. shares compounds with SENP7 inh. inhibition, % at 12.5 µM. actives 39% (n = 6,200). Pre-incubated SENP8/Z-RLRGG-aminoluciferin, luciferase luminescence interference;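 active = mean inhibition above about 50% when retested at one dose, limit read from the data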
# A number is an active result; 0 = inactive; - = no result given. In the library only some 3% were active in any assay of this set; here they are far more common.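 The calls were made as follows, unless noted: active = mean inhibition above about 50% in the one-dose retest (limit read from the data); inactive = the rest.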
SMILES,SENP8 block-1,SENP6 block,SENP8 block-2,Apaf1 inhib,UBC13 inh,SENP7 inh,SENP8 conf,SENP6 conf,SENP7 confirm,Casp3 select,Luc interf
CCc1ccc(C(=O)Nc2nc3ccccc3[nH]2)cc1,0,96,94,0,0,97,56,76,86,84,0
Cc1cc(Nc2ccc(F)cc2)c2ccccc2n1,0,-,-,-,-,-,-,-,-,-,-
COc1ccc(C(=O)Oc2ccc3c(c2)OCO3)cc1OC,0,58,0,0,0,60,0,0,80,66,61
O=C(COc1ccc(Cl)cc1Cl)Nc1ccccn1,0,0,98,0,0,100,96,98,101,96,80
c1ccc(-c2csc(NC3CCCCC3)n2)cc1,0,66.0,0,0,0,0,83.0,82.5,95.2,62.4,67.1
CC(=O)Nc1cccc2c1C(=O)N(c1ccccc1OC(C)=O)C2=O,0,0,0,0,0,0,-,-,-,-,-
O=C1C=C(c2ccc(F)cc2OCc2ccccc2)C[C@@H](c2ccc(F)cc2)C1,0,0,0,0,0,0,-,-,-,-,-
Cc1ccc(C(NC(N)=O)c2ccccc2)cc1 (centres undefined),0,0,0,0,0,54,0,0,0,0,0
O=C(O)c1ccc2c(c1)C1C=CCC1C(c1ccncc1)N2 (centres undefined),0,0,0,0,0,0,-,-,-,-,-
O=C(COC(=O)c1cccnc1Cl)c1ccc(Cl)cc1Cl,0,85,0,0,0,67,0,0,88,78,74
O=C(Nc1cccc(C(=O)O)c1)Nc1ccc2c(c1)OCO2,0,96,92,0,0,100,97,97,101,93,96
O=C(c1ccc(-c2nnc(-c3ccccc3)o2)cc1)N1CCCCCC1,0,96.1,88.3,0,0,93.1,0,0,59.9,69.2,0
Cc1nc(SCC(=O)NCCN2C(=O)CSC2=O)nc(C)c1C,0,0,0,0,0,0,-,-,-,-,-
COc1ccc(/C=N/Nc2snc(SC)c2C#N)cc1OC,0,61,0,0,0,0,0,0,0,0,0
CCOc1ccc(-c2c(C(=O)N/N=C(\C)c3ccco3)nnn2-c2nonc2N)cc1,0,0,0,0,0,0,-,-,-,-,-
Oc1ccccc1C1=Nc2nc3ccccc3n2C(c2ccccc2)C1 (centres undefined),0,79,59,0,0,71,0,0,0,0,0
CCCCNC(=O)c1nc(C2CCN(S(=O)(=O)c3c(F)cccc3F)CC2)oc1-c1cccc(C(F)(F)F)c1,0,-,-,-,-,-,-,-,-,-,-
Cc1cccc(/N=C/c2c(O)n(Cc3ccc4c(c3)OCO4)c(=O)c3ccccc23)n1,0,0,0,0,0,0,-,-,-,-,-
CCOc1cc(N2CCOCC2)c(OCC)cc1NC(=O)C(C)C,0,0,0,0,0,0,-,-,-,-,-
NNc1nc(-c2ccccc2)nc2sc3c(c12)CCCC3,0,79,66,0,0,80,0,0,0,0,0
N#Cc1c(NC(=O)c2ccccc2Cl)n(Cc2ccccc2)c2nc3ccccc3nc12,0,-,-,-,-,-,-,-,-,-,-
COc1ccc(C(=O)c2cc3ccc(O)cc3oc2=O)cc1,0,100,95,0,0,97,96,97,102,98,95
Cc1cc(O)ccc1Nc1nc(-c2cccnc2)cs1,0,0,0,0,0,0,-,-,-,-,-
O=C(O)c1ccc(-c2noc(-c3ccccc3Cl)n2)cc1,0,97,97,0,0,88,99,99,103,98,98
CC1=NN(C(N)=S)C(=O)C1N=Nc1ccc(C)c(Br)c1 (centres undefined),0,95,93,0,0,78,62,53,0,68,0
SMILES,SENP8 block-1,SENP6 block,SENP8 block-2,Apaf1 inhib,UBC13 inh,SENP7 inh,SENP8 conf,SENP6 conf,SENP7 confirm,Casp3 select,Luc interf
Cc1ccc(-c2nnc(-c3cccc4ccccc34)o2)cc1,0,-,-,-,-,-,-,-,-,-,-
O=C(NNC(=S)Nc1ccccc1Cl)c1ccccc1Cl,0,73.1,73.7,0,0,0,0,0,0,0,0
O=C(Nc1cccc2ccccc12)N1CC=CCC1,0,65,0,0,0,0,0,0,0,0,0
O=C(CCn1ccnc1)Nc1nc2ccccc2[nH]1,0,0,0,0,0,0,-,-,-,-,-
O=C(O)CN1C(=O)/C(=C/c2ccsc2)SC1=S,0,0,0,0,0,0,-,-,-,-,-
O=C(COC(=O)c1cccs1)c1ccc2ccccc2c1,0,0,62.7,0,0,78.1,0,64.0,89.3,0,54.3
Cc1cccc(/C(N)=N/OC(=O)c2cccs2)c1,0,88.2,91.2,0,0,97.0,95.4,96.0,100.8,97.1,95.6
Cc1ccc(C(C(=O)NC(C)(C)C)N(C(=O)CCC(=O)Nc2ccccn2)c2ccccc2F)cc1 (centres undefined),0,0,0,0,0,0,-,-,-,-,-
COc1ccc(/C(N)=N/OC(=O)c2ccc3c(c2)OCO3)cc1OC,0,83,75,0,0,84,0,0,0,0,0
CC(C)(C)c1ccc(/C=C2\Oc3cc(O)ccc3C2=O)cc1,0,0,0,0,0,0,-,-,-,-,-
Cc1ccc(C2(C)NC(=O)N(CC(=O)NNC(=O)c3ccccc3F)C2=O)cc1 (centres undefined),0,0,0,0,0,0,-,-,-,-,-
COc1ccc(-c2[nH]n(-c3ccc([N+](=O)[O-])cc3)c(=O)c2C=NCCN2CCNCC2)cc1,-,0,0,0,0,0,-,-,-,-,-
Cc1occc1C(=O)O/N=C(\N)c1ccc(Cl)cc1,0,53,0,0,0,61,0,0,74,69,58
Cc1ccnc(NC(=O)c2cc3ccccc3oc2=O)c1,0,72.2,82.3,0,0,95.1,0,0,0,55.2,0
Nc1nnn(CC(=O)N/N=C/C=C/c2ccccc2)n1,0,0,0,0,0,0,-,-,-,-,-
CC(=O)Oc1ccc(-c2nc(-c3cccnc3)no2)cc1,0,96,98,0,0,100,97,99,103,98,0
O=Nc1c(O)[nH]c2ccc(Cl)c(Cl)c12,0,-,-,-,-,-,-,-,-,-,-
Cc1cc(NCCCn2ccnc2)n2ncc(-c3ccccc3)c2n1,0,67,0,0,0,55,53,52,82,60,0
